From ChEMBL document CHEMBL4130514, “Sporothriolide-Related Compounds from the Fungus Hypoxylon monticulosum CLL-205 Isolated from a Sphaerocladina Sponge from the Tahiti Coast” (J Nat Prod, 2017)
The source made the active and inactive calls. No cut-off for these calls is given here.

What was measured:
Escherichia coli = experiment: Antibacterial activity against Escherichia coli; assay type: functional, organism-based
Bacillus subtilis = experiment: Antibacterial activity against Bacillus subtilis; assay type: functional, organism-based
Micrococcus luteus = experiment: Antibacterial activity against Micrococcus luteus; assay type: functional, organism-based
HCT-116 = experiment: Antiproliferative activity against human HCT116 cells after 72 hrs by MTT assay; assay type: functional, cell-based; details: for IC50: HCT-116, 72 h
Procedure, shortened: (§1)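 Tetrazolium colorimetric proliferation assay in HCT-116 (colon carcinoma), PC-3 (prostate) and MCF-7 (breast) cells grown in DMEM with 10% fetal calf serum plus penicillin, streptomycin and fungizone. After 24 h growth, cells were treated with compounds from 100 μM to 10 nM, given in DMSO at 1% to 3% final. MTS was added at 72 h and absorbance was read at 490 nm against untreated cells. IC50 was determined from separate duplicate experiments.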

MCF7 = experiment: Antiproliferative activity against human MCF7 cells after 72 hrs by MTT assay; assay type: functional, cell-based; procedure, shortened: as §1
PC-3 = experiment: Antiproliferative activity against human PC3 cells after 72 hrs by MTT assay; assay type: functional, cell-based; procedure, shortened: as §1
[1] = Inhibition of hyaluronidase (unknown origin); parameters: species or system Homo sapiens

IC50 (HCT-116) [µM]	IC50 (MCF7; MCF7, 72 h) [µM]	IC50 (PC-3; PC-3, 72 h) [µM]	IC50 [1] [µM]	Compound	Activity (Escherichia coli)	Activity (Bacillus subtilis)	Activity (Micrococcus luteus)	Activity (MCF7)	Activity (PC-3)	Activity (HCT-116)
18				C=C(C(=O)O)[C@H]1C[C@@H](CCCCCC)OC1=O	inactive	inactive	inactive			
7.1	4	6.4		C=C1C(=O)O[C@@H]2[C@H]1C(=O)O[C@@H]2CCCCCC	inactive	inactive	inactive			
			300	CCCCCC[C@H]1OC(=O)[C@@H]2[C@H]1OC(=O)[C@]21CCC=C[C@H]1/C=C/[C@@H]1O[C@H](C)C[C@@H]1O	inactive	inactive	inactive	inactive	inactive	inactive
			320	CC1(C)[C@@H](O[C@H]2O[C@H](C(=O)O)[C@@H](O)[C@H](O)[C@H]2O[C@@H]2O[C@H](C(=O)O)[C@@H](O)[C@H](O)[C@H]2O)CC[C@]2(C)[C@H]3C(=O)C=C4[C@@H]5C[C@@](C)(C(=O)O)CC[C@]5(C)CC[C@@]4(C)[C@]3(C)CC[C@@H]12 [GLYCYRRHIZIN]						
